The values below come from ChEMBL document CHEMBL3763056, “O-alkylhydroxylamines as rationally-designed mechanism-based inhibitors of indoleamine 2,3-dioxygenase-1” (Eur J Med Chem, 2016).

Activity calls are given as the source filed them. The calls are words filed in the database; no cut-off is given here. Some results are limits rather than exact numbers.

Data set [1] concerns the target T1, Indoleamine 2,3-dioxygenase 1 (Homo sapiens, UniProt P14902). The data set is described as follows: Inhibition of recombinant human IDO1 assessed as reduction in kynurenine production using L-tryptophan as substrate after 60 mins by microplate reader method.
Target sequence in this assay (P14902 whole entry): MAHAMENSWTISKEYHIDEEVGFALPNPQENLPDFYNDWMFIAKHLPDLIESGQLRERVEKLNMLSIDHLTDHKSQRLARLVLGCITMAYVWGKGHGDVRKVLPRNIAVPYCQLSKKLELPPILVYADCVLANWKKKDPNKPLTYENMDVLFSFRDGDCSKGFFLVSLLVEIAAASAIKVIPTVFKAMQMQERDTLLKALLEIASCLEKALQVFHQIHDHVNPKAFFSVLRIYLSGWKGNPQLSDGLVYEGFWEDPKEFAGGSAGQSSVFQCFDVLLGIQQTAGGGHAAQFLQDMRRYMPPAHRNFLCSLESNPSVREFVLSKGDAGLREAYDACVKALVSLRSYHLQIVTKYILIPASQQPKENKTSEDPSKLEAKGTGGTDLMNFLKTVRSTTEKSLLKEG
The target in data set [2] is T1, Indoleamine 2,3-dioxygenase 1. To be noted: 110 to 990 nM.
Target sequence in this assay (P14902 whole entry, looked up): as the sequence (P14902 whole entry) above
The next data set addresses Cytochrome P450 3A4 (Homo sapiens, UniProt P08684). As to the kind of experiment: Inhibition of CYP3A4 (unknown origin). It is filed as ADME.
The target of data set [3] is T1, Indoleamine 2,3-dioxygenase 1. The data set is described as follows: Inhibition of IFN gamma induced human IDO1 in HeLa cells assessed as reduction in kynurenine production treated with 5-fold serial dilution beginning at 400 uM after 24 hrs by microtiter plate reader. It is filed as cell-based. In outline: (§1)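 HeLa cells seeded 10,000/well in DMEM + 10% FBS + 1% pen-strep; IDO1 induced with IFNγ (100 ng/mL final) for 24 h. Media discarded, wells rinsed, compound serial dilutions added in DMEM + 10% FBS with Trp adjusted to 100 μM. 24 h at 37 °C. TCA stop and fixation 1 h at 4 °C. Supernatant heated at 65 °C for 15 min, mixed with Ehrlich's reagent, read at 490 nm.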
Target sequence in this assay (P14902 whole entry): as above

For a further data set, the system named is HeLa. As to the kind of experiment: Cytotoxicity against human HeLa cells assessed as cell viability upto 100 uM by sulforhodamine B assay. The format is cell-based. The method in brief:
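HeLa cells seeded at 10,000/well in DMEM + 10% FBS, IDO1 induced 24 h with IFNγ (100 ng/mL final), then compound serial dilutions in medium with 100 μM Trp for 24 h at 37 °C. Cells fixed with TCA 1 h at 4 °C, stained with 0.4% SRB 15 min, dye solubilized in 10 mM Tris; absorbance at 570 nm.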

For data set [4], the target named is T1, Indoleamine 2,3-dioxygenase 1. The data set is described as follows: Inhibition of recombinant human IDO1 assessed as reduction in kynurenine production using L-tryptophan as substrate after 60 mins by Michaelis-Menton plot analysis. The method in brief:
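Purified recombinant human IDO1 (~27 nM) in 50 mM potassium phosphate pH 6.5 with 40 mM ascorbate, 400 μg/ml catalase and 20 μM methylene blue. For IC50, L-Trp at 100 μM (Km 80 μM). For Ki, inhibitor dilutions matrixed with L-Trp dilutions. 60 min at 37 °C, TCA stop, 65 °C for 15 min, Ehrlich's reagent, A490.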
Target sequence in this assay (P14902 whole entry): as above

Data set [5] shares this target. The data set is described as follows: Inhibition of doxycycline-induced human IDO1 expressed in Trex cells assessed as reduction in kynurenine production treated with 5-fold serial dilution beginning at 400 uM after 24 hrs by microtiter plate reader. It is filed as cell-based. The method in brief:
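T-Rex cells carrying tet-regulated human IDO1 cDNA seeded 10,000/well in DMEM + 10% FBS + 1% pen-strep; IDO1 induced with media containing 20 ng/mL doxycycline for 24 h. Media replaced by compound serial dilutions in DMEM + 10% FBS, Trp 100 μM. 24 h at 37 °C. TCA fixation, supernatant heated at 65 °C, Ehrlich's reagent, A490. Single run.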
Target sequence in this assay (P14902 whole entry): as above

Another data set addresses T2, Catalase (Homo sapiens, UniProt P04040).
T2 sequence (P04040 whole entry): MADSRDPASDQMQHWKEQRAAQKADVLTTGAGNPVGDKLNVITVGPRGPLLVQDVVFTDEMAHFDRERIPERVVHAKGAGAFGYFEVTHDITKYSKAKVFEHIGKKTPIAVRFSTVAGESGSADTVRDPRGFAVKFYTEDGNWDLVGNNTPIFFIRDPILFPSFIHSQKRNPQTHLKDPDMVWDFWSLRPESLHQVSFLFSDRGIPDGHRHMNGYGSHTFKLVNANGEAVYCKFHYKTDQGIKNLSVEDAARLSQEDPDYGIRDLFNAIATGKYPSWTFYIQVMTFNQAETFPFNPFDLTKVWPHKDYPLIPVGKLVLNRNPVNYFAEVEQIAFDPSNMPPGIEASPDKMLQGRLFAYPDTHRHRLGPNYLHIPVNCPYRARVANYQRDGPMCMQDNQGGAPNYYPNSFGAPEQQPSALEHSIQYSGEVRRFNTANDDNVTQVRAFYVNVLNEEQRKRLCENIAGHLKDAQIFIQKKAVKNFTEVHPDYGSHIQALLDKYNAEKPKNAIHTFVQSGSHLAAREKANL
The data set is described as follows: Inhibition of catalase (unknown origin) using hydrogen peroxide as substrate.

The target in data set [6] is T1, Indoleamine 2,3-dioxygenase 1. As to the kind of experiment: Inhibition of IFN gamma induced human IDO1 in HeLa cells assessed as reduction in kynurenine production treated with 3-fold serial dilution beginning at 100 uM after 24 hrs by microtiter plate reader. It is filed as cell-based. In outline:
as §1
Target sequence in this assay (P14902 whole entry): as the sequence (P14902 whole entry) above

Chain of Cytochrome P450 3A4 (P08684 whole entry): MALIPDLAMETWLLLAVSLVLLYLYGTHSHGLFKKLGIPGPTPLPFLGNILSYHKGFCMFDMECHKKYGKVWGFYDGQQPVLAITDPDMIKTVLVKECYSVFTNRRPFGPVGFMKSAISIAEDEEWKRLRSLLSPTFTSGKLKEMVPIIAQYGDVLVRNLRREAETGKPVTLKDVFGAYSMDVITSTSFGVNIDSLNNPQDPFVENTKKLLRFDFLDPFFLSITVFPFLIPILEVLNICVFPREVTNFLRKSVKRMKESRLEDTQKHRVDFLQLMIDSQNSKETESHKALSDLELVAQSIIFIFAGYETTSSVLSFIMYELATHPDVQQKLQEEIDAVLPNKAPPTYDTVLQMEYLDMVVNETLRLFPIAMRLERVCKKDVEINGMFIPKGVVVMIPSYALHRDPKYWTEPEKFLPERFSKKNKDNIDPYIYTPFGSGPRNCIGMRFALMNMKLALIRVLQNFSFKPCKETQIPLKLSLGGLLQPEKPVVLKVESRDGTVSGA

On to `ONCc1ccccc1`, for which the IC50 in data set [1] came out at 6000 nM. Consider `NOCc1cc(C(F)(F)F)ccc1F`, for which the IC50 in [1] was determined as 570 nM. The same measure, in the same setting: then `NOCc1cccc(Br)c1`, with 320 nM. Same read-out and setting: then `COc1cccc(CON)c1O`, with 55000 nM; and `NOC1Cc2ccccc2C1`, with 10000 nM; and `NOCc1cc(C(F)(F)F)cc(C(F)(F)F)c1`, with 4600 nM. For `NOCc1cccc(Cl)c1Cl`, the IC50 in data set [1] is 450 nM. With `NOCc1ccc(Br)cc1`, the half-inhibitory concentration (IC50) in data set [1] was determined as 1600 nM. The same measure, in the same setting: then `NOCc1ccc(Cl)cc1`, with 1300 nM. For `Cc1cccc(CON)c1`, in [1], the IC50 came to 2700 nM. Still for that read-out and setting: next, `NOCc1ccccc1Cl`: 630 nM.

As for `NOC(c1ccccc1)C1CC1` (stereo unspecified), the IC50 in [1] came to 5200 nM. In the case of `NOCc1ccc(C(F)(F)F)cc1F`, the IC50 in data set [1] was 1100 nM. Consider `NOCc1ccccc1I`, for which the IC50 in data set [1] worked out at 570 nM. Take `NNCc1ccccc1` [BENZYLHYDRAZINE]: the IC50 in data set [1] amounted to 71000 nM. Still for that read-out and setting: then `NOCc1ccc([N+](=O)[O-])cc1`, with 2700 nM; and `NOCc1ccc(-c2ccccc2)cc1`, with 12000 nM.

For the compound `NOC/C=C/c1ccccc1`, the IC50 in [1] is 7100 nM.

With `NOCc1ccc(O)cc1`, in data set [1], the IC50 amounted to 61000 nM. Take `NOCc1ccc(F)cc1`: the IC50 in [1] was 980 nM. As to `NOCc1ccccc1Br`, the IC50 in data set [1] amounted to 1600 nM. In the case of `CC(C)c1ccc(CON)cc1`, the IC50 in data set [1] turned out to be 15000 nM. The same measure, in the same setting: then `NOCc1cc(Cl)cc(Cl)c1`, with 900 nM; and `O=C(NO)c1ccccc1` [BENZOHYDROXAMATE], with 16000 nM. On to `Cl.NOCc1ccc(I)cc1`, for which the IC50 in data set [1] was 220 nM; at Cytochrome P450 3A4 it was 7200 nM; in data set [3], 82 nM; in data set [5], 180 nM; on Catalase, more than 100000 nM. The inhibition entry in data set [2] is “Active”. Also, the Activity entry in the data set on HeLa was “Non-toxic”. Besides, the inhibition constant Ki in data set [4] turned out to be 164 nM. As to `NOCc1cccc(I)c1`, the IC50 in data set [1] amounted to 340 nM. In the case of `NOC1CCc2ccccc21` (stereo unspecified), the IC50 in [1] was 26000 nM. Still for that read-out and setting: next, `NOCc1ccccc1F`: 1400 nM; `NOCc1cc(Br)cc(Br)c1`: 4200 nM. As to `NOCc1ccccc1C(F)(F)F`, the IC50 in [1] stood at 2500 nM. Consider `COc1cccc(CON)c1`, for which the IC50 in [1] came to 9500 nM.

Regarding `NOCc1ccc(I)cc1Cl`, the IC50 in [1] amounted to 730 nM.

In the case of `ONc1ccccc1`, the IC50 in data set [1] stood at 9200 nM.

As to `NNc1ccccc1` [PHENYLHYDRAZINE], the IC50 in [1] was 230 nM. On to `NOCc1ccccc1`, for which the IC50 in [1] was determined as 810 nM. With `NOCc1cccc(C(F)(F)F)c1`, in data set [1], the IC50 turned out to be 410 nM. Turning to `NOCc1ccccc1O`, the IC50 in data set [1] was 19000 nM. As to `NOCCCc1ccccc1`, the IC50 in data set [1] was 82000 nM. On to `NOCc1cccc(F)c1`, for which the half-inhibitory concentration (IC50) in data set [1] amounted to 1000 nM. For the compound `NOC1CCCc2ccccc21` (stereo unspecified), the IC50 in data set [1] turned out to be 10000 nM.

As for `Cl.NOCc1cccc(Cl)c1`, the IC50 in data set [1] was 300 nM; at Cytochrome P450 3A4 it was 15000 nM; in [3], 114 nM; in [6], 134 nM; in [5], 77 nM; on Catalase it was more than 100000 nM. Moreover, the inhibition entry in data set [2] was “Active”. The Activity entry in the data set with HeLa is “Non-toxic”. Further, in data set [4], the Ki stood at 154 nM. For the compound `NOCc1ccc(F)cc1C(F)(F)F`, the IC50 in [1] worked out at 2400 nM.

As to `NOCc1ccc(Cl)c(Cl)c1`, the IC50 in data set [1] was 2100 nM. In the case of `COc1ccc(OC)c(CON)c1`, the IC50 in data set [1] was found to be 1700 nM. As for `COc1ccccc1CON`, the IC50 in data set [1] is 5400 nM. `NOCc1ccc(F)cc1F`: the IC50 in data set [1] was 1400 nM.

For `NOCc1ccc(Cl)c(C(F)(F)F)c1`, the half-inhibitory concentration (IC50) in data set [1] was 490 nM. In the case of `NOCc1ccc(C(F)(F)F)cc1`, the IC50 in [1] worked out at 8900 nM.

Take `NOCc1cc(F)cc(F)c1`: the IC50 in data set [1] worked out at 3400 nM.

As to `NOCc1ccc(Cl)cc1Cl`, the IC50 in data set [1] worked out at 630 nM. On to `COc1ccc(CON)cc1`, for which the IC50 in data set [1] stood at 24000 nM.
